Screening results: PubChem, several laboratories
DNMT1 inh: inhibitors of human DNMT1; P26358; DNMT1 molecular beacon, Hinp1I cleavage, fluorescence; inhibition (reported as % activation of signal), % at 10 µM; 0.83% of 360,000 active; in the data active = inhibition above about 50%
STEP inh: blocks human striatal-enriched tyrosine phosphatase. P54829. recombinant STEP, OMFP fluorogenic substrate, fluorescence. inhibition, % at 20 µM. 0.25% of 360,000 active. AID 588621;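 active = inhibition at 20 µM, scaled per plate between control wells, above about 37%, limit read from the data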;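 note: 0% = DMSO with enzyme and substrate and 100% = substrate only without enzyme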
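Material: STEP (striatal-enriched tyrosine phosphatase) enzyme, cell-free | Medium: 50 mM Bis-Tris pH 6.0 with 2.5 mM DTT and 0.005% Tween 20 | Read-out: Percent inhibition scaled to no-enzyme and uninhibited-enzyme controls, plate-pattern corrected | Signal: Fluorescence read at 480 nm ex / 540 nm em | Times: 20 min reaction, room temperature, in the dark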
SUMO1-SIM PPI: modulators of human SUMO1-mediated protein-protein interactions; SUMO1 binding to a labelled peptide, TR-FRET, 1 h; inhibition, % at 20 µM; AID 602429; 0.33% of 360,000 active; in the data active = inhibition above about 37%
Target sequence (P63165 whole entry, looked up): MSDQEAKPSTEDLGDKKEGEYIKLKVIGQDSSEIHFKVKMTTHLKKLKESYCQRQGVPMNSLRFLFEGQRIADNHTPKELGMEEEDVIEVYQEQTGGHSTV
Scp-1 inhibitor: inhibitors of human Scp-1 phosphatase. Q9GZU7. Recombinant Scp1, phosphopeptide, malachite green phosphate absorbance. inhibition, % at 20 µM. 0.88% of 340,000 active. AID 493091;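 active = inhibition above about 50% at 20 µM, limit read from the data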;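 note: plate controls were DMSO wells with enzyme for no effect and wells lacking enzyme for full effect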
Target sequence (Q9GZU7 76-261 limits assumed): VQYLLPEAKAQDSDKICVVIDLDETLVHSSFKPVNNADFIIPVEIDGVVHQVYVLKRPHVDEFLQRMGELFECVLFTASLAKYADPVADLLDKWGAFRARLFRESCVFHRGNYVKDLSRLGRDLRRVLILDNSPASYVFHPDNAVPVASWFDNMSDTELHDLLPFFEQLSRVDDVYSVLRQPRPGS
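Test system: SCP-1 phosphatase catalytic domain, residues 76-261 | Compound dosing: One concentration, 20 µM, with 1.0% DMSO | Schedule: 45 min room-temperature reaction, 5 min colour, 30 min stabiliser | Detection: Absorbance at 630 nm | Read-out basis: % inhibition of SCP-1 phosphate liberation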
CASP6 VEID inh: blocks human caspase-6 cleavage activity. P55212. purified caspase-6, Z-VEID-R110 cleavage fluorescence. inhibition, % at 12.5 µM. 0.53% of 350,000 active. AID 686996;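 active = mean inhibition across replicates at least about 35%, with every replicate also reaching that limit, limit read from the data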;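 note: 0% = median of neutral control wells and 100% = no fluorescence left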
Target sequence (P55212 24-179 limits assumed): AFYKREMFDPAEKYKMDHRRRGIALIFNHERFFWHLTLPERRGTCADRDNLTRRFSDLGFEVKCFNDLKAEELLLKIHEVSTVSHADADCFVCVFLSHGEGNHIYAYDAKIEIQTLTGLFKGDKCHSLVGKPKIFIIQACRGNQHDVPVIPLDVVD
Target sequence (P55212 194-293 limits assumed): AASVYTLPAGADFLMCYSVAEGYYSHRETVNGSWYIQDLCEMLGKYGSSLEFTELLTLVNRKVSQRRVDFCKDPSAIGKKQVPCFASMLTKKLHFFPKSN
LMPTP block: blocks human LMPTP phosphatase; recombinant LMPTP-A, OMFP fluorogenic substrate, fluorescence intensity; inhibition, % at 20 µM; 0.22% of 360,000 active;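 active = compounds that cut the enzyme signal by at least half of the control window in the single-dose screen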;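 note: plate controls were DMSO wells with enzyme plus substrate for no effect and substrate without enzyme for full effect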
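Test system: LMPTP-A, protein tyrosine phosphatase of low molecular weight; Input: 0.625 nM enzyme; Incubation: 50 min dark incubation at room temperature; Signal: endpoint fluorescence intensity from OMFP dephosphorylation; Read-out basis: % inhibition versus control wells.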
* marks the source's active call; other numbers are inactive results; · = no result given; ! = not confirmed by another sample. Most compounds without a hit are left out; they make up all but 1.7% or so of the library.

SMILES | DNMT1 inh | STEP inh | SUMO1-SIM PPI | Scp-1 inhibitor | CASP6 VEID inh | LMPTP block
CC(C(=O)N(C)C1CCS(=O)(=O)C1)N1C(=O)/C(=C/c2ccco2)SC1=S (stereo unspecified) | 20 | 3 | -15 | 23 | 45* | 1
O=C1c2ccccc2C(=O)C1(CO)c1ccccc1 | 0 | -2 | -18 | -5 | 38* | -1
C[C@H](NC(=O)c1cc2c(cn1)[nH]c1ccccc12)C(=O)O | 1 | 90* | 3 | -13 | 4 | 2
O=C1C=C(O)C(n2cncn2)C(c2ccc(F)cc2)C1 (stereo unspecified) | 3 | -1 | -1 | 0 | 1 | -1
CN(C)c1ncc(C2=C(Cl)C(=O)C(N3CCCC3)=C(Cl)C2=O)s1 | 69* | 7 | 35 | 18 | · | 14
Cc1ccccc1OCC(=O)OCC(=O)NCc1ccco1 | 2 | 1 | -3 | -6 | 0 | 2
COc1cc(OC)c2c(c1O)OC(c1ccccc1)CC2=O (stereo unspecified) | -13 | 1 | 3 | 10 | 40* | 1
COc1cccc(NC(=O)c2ccc(S(=O)(=O)N3CCCC3)cc2)c1 | -1 | -1 | 1 | 4 | -3 | 0
CN(Cc1ccccc1)C1=CC(=[N+]2CCCC2)CC(C)(C)C1 | 2 | 1 | -3 | 103* | -3 | 0
Cc1cccc(NC2=C/C(=N/S(=O)(=O)c3cccs3)c3ccccc3C2=O)c1 | 24 | 7 | 4 | -2 | · | 7
C[C@H](NC(=O)c1ccc2ccccc2c1)C(=O)N1CCC2(CC1)NCCc1[nH]cnc12 | -1 | 2 | -9 | -9 | -4 | -1
C[C@H]1CN([C@@H](C)CO)C(=O)CCCn2cc(nn2)CO[C@@H]1CN(C)C(=O)CCC(F)(F)F | 4 | 0 | 9 | · | 45*! | -2
CC1CCN(C(=O)Cn2cc(C(F)(F)F)ccc2=O)c2ccccc2S1 (stereo unspecified) | 4 | 0 | 7 | 4 | 70* | 0
Nc1ccccc1Sc1ccc(C(=O)c2ccccc2C(=O)O)cc1[N+](=O)[O-] | -3 | 0 | -22 | 26 | 46* | 1
CC(C)CC1=C/C(=C/c2ccc(-c3ccccc3)o2)C(=O)O1 | 92* | 4 | 14 | 15 | 30 | 4
O=C(COc1ccc(Cl)cc1Cl)Nc1cccc(-c2ccc(N3CCOCC3)nn2)c1 | 7 | 0 | -9 | 2 | 3 | -1
CCCCNC(=O)C1C(c2ccc(C(F)(F)F)cc2)=Nc2ccccc2N1C(=O)c1ccc2nc(C)[nH]c2c1 (stereo unspecified) | · | · | -1 | · | 40* | 0
Cc1cc(C)c(C(=O)OCC(=O)NC(=O)c2ccccc2)c(C)c1 | 1 | 1 | 1 | -10 | 10 | 0
Cc1cc(C)cc(C(=O)N/N=C/c2ccoc2)c1 | 14 | 8 | -4 | 27 | 6 | 1
Cc1cc(C)c(S(=O)(=O)/N=C2\C=C(Nc3ccc(C(=O)O)cc3)C(=O)c3ccccc32)c(C)c1 | 36 | 6 | 58* | 36 | -3 | 6
COc1ccc(S(=O)(=O)Oc2cccc(/C=N/N=C3/NC(=O)C(CC(=O)O)S3)c2)cc1 (stereo unspecified) | 2 | 7 | -1 | -4 | 5 | -1
CC(=O)N(CCC(Cc1ccccc1)c1ccco1)Cc1ccco1 (stereo unspecified) | -9 | 1 | 3 | 0 | 16 | 1
Cc1c(C#N)c(O)[nH]c(=O)c1N=Nc1ccc(S(N)(=O)=O)cc1 | 2 | 3 | -8 | -4 | 44* | 4
CC(=O)Nc1cccc2cc(S(=O)(=O)O)ccc12 | 28 | 29 | 4 | · | 44* | 6
Cc1cc(C)nc(/N=c2/ssnc2Cl)c1 | -14 | 5 | 20 | -4 | · | 79*
SMILES | DNMT1 inh | STEP inh | SUMO1-SIM PPI | Scp-1 inhibitor | CASP6 VEID inh | LMPTP block
CCOc1cccc(C=NNc2ccc(S(=O)(=O)Nc3ccccc3C(=O)O)cc2[N+](=O)[O-])c1O | -8 | 3 | -1 | -7 | 7 | 1
Cc1ccc(C)c(Nc2nc3ccc(C)cc3n3cnnc23)c1 | 24 | -1 | -5 | 4 | 0 | 0
O=C1CSc2ccc(S(=O)(=O)NCc3ccccc3Cl)cc2N1 | 1 | -4 | 5 | -9 | 2 | 0
CCCCn1c(N)c(N(CC(C)C)C(=O)c2cc(-c3ccco3)nc3ccccc23)c(=O)[nH]c1=O | 21 | 0 | 4 | 28 | 39* | 7
CCOC(=O)C1CCCN(C(=O)CCCn2nc(C)n3c(cc4sccc43)c2=O)C1 (stereo unspecified) | 3 | 1 | -5 | -15 | 1 | 0
CC(C)NS(=O)(=O)c1ccc(NC(=S)NC(=O)c2cccc([N+](=O)[O-])c2)cc1 | -3 | 0 | -14 | -5 | 1 | 0
CN1C(=O)C(=O)/C(=C(/O)c2ccccc2)C1c1ccc(Br)cc1 (stereo unspecified) | -2 | 4 | -1 | -9 | 0 | -2
Cc1cccc(Cn2ccc(NC(=O)c3ccc4c(c3)OCO4)n2)c1 | -3 | 1 | 1 | -2 | 2 | 0
O=S(c1ccccc1O)S(=O)c1ccccc1O (stereo unspecified) | 17 | 1 | 11 | 36 | 62* | 3
CCOC(=O)COc1ccccc1C1Nc2ccccc2C(=O)N1c1cccc(Cl)c1 (stereo unspecified) | -1 | 0 | 2 | -4 | -1 | 0
CC(C)CCN1C(=O)c2cccc3c(N)ccc(c23)C1=O | 122* | -114 | -90 | -7 | -4 | -5
Nc1ccc(C(=O)N/N=C/c2cn(Cc3ccc(F)cc3)c3ccccc23)cc1 | -3 | -1 | -5 | -7 | 73* | 3
COCP(=O)(c1ccccc1)c1ccccc1 | 4 | -4 | 5 | -6 | · | 0
Cc1ccc(S(=O)(=O)N2CCN(C(=O)Cc3ccc(S(=O)(=O)N4CCOCC4)s3)CC2)cc1 | -3 | 0 | 0 | -4 | -5 | 1
CCCCn1c(NC(=O)c2ccco2)c(S(=O)(=O)c2ccc(C)cc2)c2nc3ccccc3nc21 | 35 | -2 | 42* | -3 | 15 | 6
COc1ccc(CCC(=O)NC(C)C)cc1 | 0 | 0 | 0 | -5 | -3 | -2
O=C(O)CSc1nnc(-c2ccc(Cl)cc2Cl)n1-c1ccc(Br)cc1 | 2 | 2 | 3 | -5 | 3 | 0
COc1ccc(N2Cc3ccccc3C2=O)cc1 | 0 | 2 | 0 | -2 | 3 | -1
Cn1nc(C(F)(F)F)c(C(=O)Nc2ccc(Cl)cc2)c1Cl | 3 | -5 | 41* | 3 | · | -1
C/C=C/c1cnc2c(c1)C(=O)N([C@H](C)CO)C[C@H](C)[C@H](CN(C)C(=O)Nc1ccccc1F)O2 | · | · | · | · | -1 | ·
CC(=O)c1ccc(-c2ccc(/C=C(/Sc3n[nH]c(C)n3)C(=O)O)o2)cc1 | 1 | -4 | 9 | 30 | -2 | 2
CCN(CC)CCNC(=O)c1ccc2c(c1NCCO)C(=O)c1ccccc1C2=O | 26 | 5 | -26 | -1 | 36* | 7
O=C(NCc1ccco1)c1cc(-c2cccs2)nc2ccccc12 | 3 | 3 | -4 | -4 | -1 | 1
Cc1ccc(NC(=O)CCC(=O)NNC(=O)COc2ccccc2)c(C)c1 | 5 | 1 | -5 | 23 | 41* | 0
